This is an account of results in ChEMBL document CHEMBL5154719, “Probing Embryonic Development Enables the Discovery of Unique Small-Molecule Bone Morphogenetic Protein Potentiators” (J Med Chem, 2022).

Experiment [1] concerns Embryonic stem cell. Nature of the experiment: Induction of cardiac differentiation in mouse ESC transfected with Myh6-GFP treated for 48 hrs and measured after 4 to 6 days by imaging analysis. In kind it is functional, cell-based. The note with it: time 4-6 day.
Experiment [2] relates to C2C12. Nature of the experiment: Induction of BMP-dependent osteogenesis in mouse C2C12 cells incubated for 72 hrs. In kind it is functional, cell-based. In outline: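 C2C12 myoblasts, 2000 cells/well in DMEM with 6% heat-inactivated FBS, grown 16 h; compounds added in triplicate, then BMP-4 at 7.5 ng/mL; 72 h. ALP activity read by luminescence after lysis with CDP-Star substrate, 1 h at room temperature in the dark. Activity with 7.5 ng/mL BMP-4 in DMSO set to 100%. EC50 by curve fitting.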

The nature of experiment [3]: Inhibition of DMH-1 induced cardiogenesis in mouse ESC transfected with Myh6-GFP. In kind it is functional, cell-based. The note with it: embryonic stem cell. A digest of the protocol: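 mESC-Myh6-GFP, 500 cells/well on gelatine, LIF-free medium from day 0. On day 3, compounds added (triplicates for IC50) with DMH-1 at 0.5 μM final, 0.2% DMSO, 6% FBS; 24 h. Medium then changed, refreshed days 7 and 9. Day 11: PFA fixation, DAPI stain, automated imaging of GFP intensity and cell count, normalized to DMH-1. Cell count below 70% of DMH-1 flagged as cytotoxic.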

In experiment [4] the target is Glycogen synthase kinase-3 beta (Homo sapiens, UniProt P49841). Nature of the experiment: Inhibition of GSK3beta (unknown origin).
The nature of experiment [5]: Induction of alkaline phosphatase activation in mouse C2C12 cells assessed as fold increase incubated in presence of 50 ng/ml BMP4 at 1 uM relative to BMP4 alone. In kind it is functional.
Experiment [6] concerns Embryonic stem cell. Nature of the experiment: Induction of cardiac differentiation in mouse ESC transfected with Myh6-GFP treated for 48 hrs and measured after 3 to 6 days by imaging analysis. Format: functional, cell-based. The note with it: time 3-6 day. A digest of the protocol: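 mESC-Myh6-GFP seeded on 0.1% gelatine at 500 cells/well in LIF-free medium to differentiate spontaneously (day 0). Inhibitors given dose-dependently for 48 h over the stated day windows. Medium later changed to complete LIF-free medium. On day 11, cells PFA-fixed and DAPI-stained. GFP+ cardiomyocytes quantified by high-content imaging, normalized to DMSO; mean ± SEM.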

Experiment [7] deals with SAOS-2. Nature of the experiment: Induction of osteoblastic mineralization in human SAOS-2 cells at 25 nM followed by BMP-4 addition measured after 11 days of osteogenic differentiation. In kind it is functional, cell-based. The note with it: time 11.0 day. A digest of the protocol:
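SaOS-2 cells, 8×10³ cells/well, in osteogenic medium (10 mM β-glycerophosphate, 0.2 mM ascorbic acid, 10 nM dexamethasone) with 2 ng/mL BMP-4 or BMP-2 for 11 days. Medium and compound changed every 3 days; ascorbate refreshed daily; DMSO 0.01% vehicle. Mineralization by von Kossa staining; stained area quantified from at least four images per condition at 100× magnification.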

Experiment [8] deals with C2C12. Nature of the experiment: Potentiation of BMP receptor in BMP-4 stimulated mouse C2C12 cells assessed as decrease in cytoplasmic Smad2 level preincubated for 24 hrs followed by BMP-4 stimulation and measured after 30 mins in presence of […]/BMP by Western blot analysis. Format: cell-based. The note with it: filed as activator, time 24.5 hrs. A digest of the protocol:
(§1)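 C2C12 cells exposed to compound with TGFβ-2 (10 ng/mL) for 24 h; for nuclear readout, a further 30 min BMP-4 at 2 ng/mL. Cytoplasmic and nuclear fractions isolated in HEPES buffers, pH 7.5, with phosphatase and protease inhibitors. Smads detected by Western blot, luminescence normalized to total protein per lane (trichloroethanol stain), then to DMSO.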
In general terms: In western blotting, separated proteins are transferred to a membrane and probed.

Experiment [9] concerns C2C12. Nature of the experiment: Potentiation of BMP receptor in mouse C2C12 cells assessed as decrease in cytoplasmic Smad2 level incubated for 24 hrs in presence of […]/BMP by Western blot analysis. The note with it: filed as activator. Format: cell-based. A digest of the protocol:
as §1

Experiment [10] concerns C2C12. Nature of the experiment: […] of osteoblastogenesis in mouse C2C12 cells assessed as upregulation of Runx2 gene expression in presence of BMP4 at 1 uM measured after 72 hrs. Format: functional, cell-based. In outline: (§2)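 C2C12 cells plated at 1 × 10⁵ cells/well and treated with compound (1 μM) plus BMP-4 (7.5 ng/mL) or DMSO for 72 h. RNA isolated and transcripts quantified by qRT-PCR using the ΔΔCp method. Mean of triplicates ± SD, normalized to DMSO.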

In experiment [11] the test system is C2C12. Nature of the experiment: […] of osteoblastogenesis in mouse C2C12 cells assessed as upregulation of Alp gene expression in presence of BMP4 at 1 uM measured after 72 hrs. In kind it is functional, cell-based. In outline: as §2
Experiment [12] deals with C2C12. Nature of the experiment: […] of osteoblastogenesis in mouse C2C12 cells assessed as upregulation of Ocn gene expression in presence of BMP4 at 1 uM measured after 72 hrs. Format: functional, cell-based. In outline: as §2
Experiment [13] relates to C2C12. Nature of the experiment: […] of osteoblastogenesis in mouse C2C12 cells assessed as upregulation of Opn gene expression in presence of BMP4 at 1 uM measured after 72 hrs. In kind it is functional, cell-based. A digest of the protocol: as §2
In experiment [14] the test system is C2C12. Nature of the experiment: […] of osteoblastogenesis in mouse C2C12 cells assessed as upregulation of Col1a1 gene expression in presence of BMP4 at 1 uM measured after 72 hrs. In kind it is functional, cell-based. A digest of the protocol: as §2
The subject of experiment [15] is C2C12. Nature of the experiment: […] of osteoblastogenesis in mouse C2C12 cells assessed as upregulation of Osx gene expression in presence of BMP4 at 1 uM measured after 72 hrs. Format: functional, cell-based. In outline:
as §2

The subject of experiment [16] is C2C12. Nature of the experiment: Potentiation of BMP receptor in mouse C2C12 cells assessed as increase in Id1 gene expression level incubated for 24 hrs by qRT-PCR analysis. The note with it: filed as activator. On the technique in general: In qPCR the cycle at which signal appears reflects the starting amount.
The subject of experiment [17] is C2C12. Nature of the experiment: Potentiation of BMP receptor in mouse C2C12 cells assessed as increase in Id2 gene expression level incubated for 24 hrs by qRT-PCR analysis. The note with it: filed as activator.

Active and inactive are the calls of the source. No cut-off for these calls is given here.

Sequence of Glycogen synthase kinase-3 beta (P49841 whole entry): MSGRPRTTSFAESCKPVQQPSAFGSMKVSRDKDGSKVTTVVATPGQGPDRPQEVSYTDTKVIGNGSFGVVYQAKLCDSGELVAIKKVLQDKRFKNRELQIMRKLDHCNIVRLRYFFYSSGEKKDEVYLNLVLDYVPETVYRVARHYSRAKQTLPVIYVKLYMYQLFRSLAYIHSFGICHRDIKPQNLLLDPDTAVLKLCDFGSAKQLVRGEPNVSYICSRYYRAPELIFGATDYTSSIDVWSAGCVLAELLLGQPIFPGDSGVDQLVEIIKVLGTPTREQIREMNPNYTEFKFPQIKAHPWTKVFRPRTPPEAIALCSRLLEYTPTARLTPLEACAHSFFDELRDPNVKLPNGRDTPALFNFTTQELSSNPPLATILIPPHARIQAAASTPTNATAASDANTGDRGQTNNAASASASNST

`NC(=O)c1ccc(-c2nc(-c3ccccn3)c(-c3ccc4c(c3)OCO4)[nH]2)cc1`: the outcome in experiment [1] was Active.

As usually defined, the IC50 is the concentration needed to halve the response being measured. A high value points to lower potency. With `Cc1cc(Nc2cc(Cl)nc(Oc3ccc([N+](=O)[O-])cc3)n2)n[nH]1`, the outcome in experiment [2] was Active. Besides, the results for the IC50 in [3] and in [4] were 200 nM and 2 nM, respectively. Moreover, in experiment [5], the “fold change (FC)” value is 2.

Regarding `c1cc(-c2cnn3cc(-c4ccc(OCCN5CCCCC5)cc4)cnc23)ccn1`, the outcome in experiment [6] was Active.

`O=c1c(-c2ccc(C(F)(F)F)cc2)c(-n2cncn2)oc2ccccc12`: the result in [7], in [8], in experiment [9], in experiment [2], in experiment [10] and in experiment [11] was Active. Moreover, the result in experiment [12], in experiment [13], in [14], in experiment [15], in experiment [16] and in experiment [17] was Active. Moreover, the IC50 in [3] is 200 nM.
